In ChEMBL document CHEMBL1158538, “(-)-Menthylamine derivatives as potent and selective antagonists of transient receptor potential melastatin type-8 (TRPM8) channels” (Bioorg Med Chem Lett, 2010):

Key:
[1] = test system: DU-145; test: Induction of apoptosis in human DU145 cells assessed as caspase 3/7 release at 1 uM; type: functional
Procedure, shortened: (§1)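 Prostate carcinoma cells (LNCaP, high TRPM8; DU-145, negligible TRPM8) were treated at 1 µM. Apoptosis was read as caspase 3/7 release in arbitrary units. Anti-FAS antibody plus camptothecin served as reference. Means ± SD, N = 3 experiments.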

[2] = target: T1, Transient receptor potential cation channel subfamily M member 8 (Rattus norvegicus, UniProt Q8R455); test: Antagonist activity at rat TRMP8 receptor expressed in HEK293 cells assessed as icilin-induced calcium elevation; type: functional, cell-based
Procedure, shortened: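 HEK-293 cells stably expressing rat TRPM8 received compound 5 min before icilin (0.25 µM). Inhibition of the intracellular Ca2+ elevation was measured. IC50 given as mean ± SEM of N = 3.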

[3] = test system: LNCaP; test: Induction of apoptosis in human LNCAP cells assessed as caspase 3/7 release at 1 uM; type: functional; procedure, shortened: as §1
[4] = target: Transient receptor potential cation channel subfamily A member 1 (Rattus norvegicus) (UniProt Q6RI86); test: Agonist activity at rat TRPA1 receptor expressed in HEK293 cells assessed as intracellular calcium stimulation relative to isothiocyanate; type: functional, cell-based
Procedure, shortened: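 Intracellular Ca2+ rise in HEK-293 cells stably transfected with rat TRPA1, given as percent of the response to allyl isothiocyanate (100 µM). Efficacy under 10% scored not measurable. N = 3, mean ± SEM.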

[5] = target: T2, Transient receptor potential cation channel subfamily V member 1 (Homo sapiens, UniProt Q8NER1); test: Agonist activity at human TRPV1 receptor expressed in HEK293 cells assessed as intracellular calcium stimulation relative to inomycin; type: functional, cell-based
Procedure, shortened: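 Ca2+ elevation in HEK-293 cells stably expressing human TRPV1, expressed as percent of the ionomycin ([…]) response. Not measurable if below 10%. Mean ± SEM, N = 3.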

[6] = target: Transient receptor potential cation channel subfamily A member 1 (Rattus norvegicus, UniProt Q6RI86); test: Agonist activity at rat TRPA1 receptor expressed in HEK293 cells assessed as intracellular calcium stimulation; type: functional, cell-based
Procedure, shortened: (§2)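 Stably transfected HEK-293 lines (human TRPV1 or rat TRPA1) exposed to compound; rise in intracellular Ca2+ recorded. Non-transfected HEK-293 cells served as control. EC50 reported as mean ± SEM, N = 3.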

[7] = target: T1, Transient receptor potential cation channel subfamily M member 8; test: Antagonist activity at rat TRMP8 receptor expressed in HEK293 cells assessed as menthol-induced calcium elevation; type: functional, cell-based
Procedure, shortened: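 Rat TRPM8-transfected HEK-293 cells were pretreated with compound for 5 min, then challenged with menthol (20 µM). Block of the Ca2+ rise gave IC50 (means ± SEM, N = 3).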

[8] = target: T2, Transient receptor potential cation channel subfamily V member 1; test: Agonist activity at human TRPV1 receptor expressed in HEK293 cells assessed as intracellular calcium stimulation; type: functional, cell-based; procedure, shortened: as §2

T1 sequence (Q8R455 whole entry): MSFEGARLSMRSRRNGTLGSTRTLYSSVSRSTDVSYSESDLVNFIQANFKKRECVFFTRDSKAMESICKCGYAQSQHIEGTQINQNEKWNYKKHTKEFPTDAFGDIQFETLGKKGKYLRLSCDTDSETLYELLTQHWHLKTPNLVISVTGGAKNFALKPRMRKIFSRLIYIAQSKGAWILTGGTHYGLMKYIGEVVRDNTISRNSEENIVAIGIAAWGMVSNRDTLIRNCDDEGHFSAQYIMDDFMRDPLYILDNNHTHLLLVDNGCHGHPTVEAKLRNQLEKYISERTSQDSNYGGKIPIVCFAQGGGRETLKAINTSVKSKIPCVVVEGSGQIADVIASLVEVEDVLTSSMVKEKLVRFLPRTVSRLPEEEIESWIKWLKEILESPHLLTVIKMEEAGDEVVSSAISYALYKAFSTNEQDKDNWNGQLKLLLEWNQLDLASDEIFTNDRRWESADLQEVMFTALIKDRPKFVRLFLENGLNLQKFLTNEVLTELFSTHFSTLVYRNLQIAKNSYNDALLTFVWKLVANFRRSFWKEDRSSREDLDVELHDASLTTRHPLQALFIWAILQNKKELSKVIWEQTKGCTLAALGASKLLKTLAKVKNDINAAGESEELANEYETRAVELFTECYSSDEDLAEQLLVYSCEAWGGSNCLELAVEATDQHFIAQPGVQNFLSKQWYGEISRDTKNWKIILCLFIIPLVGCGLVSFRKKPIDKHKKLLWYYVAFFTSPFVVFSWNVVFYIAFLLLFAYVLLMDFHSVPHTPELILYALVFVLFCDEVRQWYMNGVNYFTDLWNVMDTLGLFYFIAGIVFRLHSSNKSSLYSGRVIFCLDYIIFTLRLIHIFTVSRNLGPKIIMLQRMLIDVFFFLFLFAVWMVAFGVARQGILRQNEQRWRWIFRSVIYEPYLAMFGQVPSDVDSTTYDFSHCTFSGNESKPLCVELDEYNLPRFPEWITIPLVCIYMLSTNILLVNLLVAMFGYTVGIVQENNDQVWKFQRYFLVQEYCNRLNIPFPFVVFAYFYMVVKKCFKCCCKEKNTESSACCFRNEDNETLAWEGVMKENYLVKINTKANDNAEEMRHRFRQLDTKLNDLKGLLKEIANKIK
Sequence of Transient receptor potential cation channel subfamily A member 1 (Q6RI86 whole entry): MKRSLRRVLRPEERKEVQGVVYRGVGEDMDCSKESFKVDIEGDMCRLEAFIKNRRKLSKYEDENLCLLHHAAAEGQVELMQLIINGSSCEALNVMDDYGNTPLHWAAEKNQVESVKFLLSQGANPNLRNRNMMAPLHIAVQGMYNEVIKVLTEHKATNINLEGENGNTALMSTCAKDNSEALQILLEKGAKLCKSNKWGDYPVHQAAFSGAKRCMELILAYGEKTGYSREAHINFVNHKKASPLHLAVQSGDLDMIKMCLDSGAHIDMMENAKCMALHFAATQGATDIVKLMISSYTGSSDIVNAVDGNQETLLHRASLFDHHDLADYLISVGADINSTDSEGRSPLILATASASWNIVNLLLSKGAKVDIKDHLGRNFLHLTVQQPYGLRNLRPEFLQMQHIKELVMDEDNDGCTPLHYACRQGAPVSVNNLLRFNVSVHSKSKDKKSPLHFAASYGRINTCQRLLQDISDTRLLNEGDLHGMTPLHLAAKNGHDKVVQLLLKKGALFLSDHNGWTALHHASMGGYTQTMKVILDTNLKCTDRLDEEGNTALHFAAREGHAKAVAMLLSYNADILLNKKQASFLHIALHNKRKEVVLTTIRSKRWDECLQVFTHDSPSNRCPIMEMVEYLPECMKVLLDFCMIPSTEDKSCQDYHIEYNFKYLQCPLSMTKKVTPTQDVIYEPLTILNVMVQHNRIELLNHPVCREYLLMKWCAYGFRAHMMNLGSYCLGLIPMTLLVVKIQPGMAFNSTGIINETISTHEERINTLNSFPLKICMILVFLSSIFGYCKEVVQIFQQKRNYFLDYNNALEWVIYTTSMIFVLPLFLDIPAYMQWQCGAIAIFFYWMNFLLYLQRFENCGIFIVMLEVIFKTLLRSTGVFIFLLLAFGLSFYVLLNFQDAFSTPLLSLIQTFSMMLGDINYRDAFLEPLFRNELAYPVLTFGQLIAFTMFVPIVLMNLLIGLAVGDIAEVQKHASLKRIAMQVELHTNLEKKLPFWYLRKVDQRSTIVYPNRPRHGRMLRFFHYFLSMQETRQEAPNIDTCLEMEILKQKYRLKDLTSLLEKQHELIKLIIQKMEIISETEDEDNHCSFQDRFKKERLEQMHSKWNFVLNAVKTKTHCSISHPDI
Sequence of Transient receptor potential cation channel subfamily A member 1 (Rattus norvegicus) (Q6RI86 whole entry): as above
T2 sequence (Q8NER1 whole entry): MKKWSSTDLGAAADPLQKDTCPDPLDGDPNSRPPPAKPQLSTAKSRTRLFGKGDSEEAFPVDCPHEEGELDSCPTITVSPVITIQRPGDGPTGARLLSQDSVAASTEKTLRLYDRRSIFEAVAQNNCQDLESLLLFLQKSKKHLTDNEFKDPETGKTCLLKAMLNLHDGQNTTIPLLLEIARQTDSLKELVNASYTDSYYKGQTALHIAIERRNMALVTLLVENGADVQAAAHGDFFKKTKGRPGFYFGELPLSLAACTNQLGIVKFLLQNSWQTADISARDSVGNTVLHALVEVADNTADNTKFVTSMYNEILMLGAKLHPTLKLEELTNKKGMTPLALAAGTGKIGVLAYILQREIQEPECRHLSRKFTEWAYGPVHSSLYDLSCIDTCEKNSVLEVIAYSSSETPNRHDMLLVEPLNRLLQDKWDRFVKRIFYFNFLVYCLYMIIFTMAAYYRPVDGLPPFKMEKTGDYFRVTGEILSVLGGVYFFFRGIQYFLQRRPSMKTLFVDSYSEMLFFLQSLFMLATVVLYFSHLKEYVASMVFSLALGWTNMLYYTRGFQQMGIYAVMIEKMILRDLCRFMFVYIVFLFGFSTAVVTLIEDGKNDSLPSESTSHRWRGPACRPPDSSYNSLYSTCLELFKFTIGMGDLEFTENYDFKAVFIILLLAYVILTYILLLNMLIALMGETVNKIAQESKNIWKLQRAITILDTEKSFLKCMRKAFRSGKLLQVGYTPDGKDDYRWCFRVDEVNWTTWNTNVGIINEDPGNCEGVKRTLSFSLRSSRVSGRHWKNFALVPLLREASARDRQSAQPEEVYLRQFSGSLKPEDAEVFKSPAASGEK

## CC(C)[C@@H]1CC[C@@H](C)C[C@H]1NC(=O)c1ccc(-c2ccccc2)cc1
[1]
  Activity: 9770 a.u.
[2]
  IC50: 0.05 µM
[3]
  Activity: 58576 a.u.
[4]
  Efficacy: 34.7%
[5]
  Efficacy: 7.8%
[6]
  EC50: 4.1 µM
[7]
  IC50: 0.02 µM

## CC(C)[C@@H]1CC[C@@H](C)C[C@H]1NC(=O)CCCCCCc1ccccc1
[2]
  IC50: 0.4 µM
[4]
  Efficacy: 42.8%
[5]
  Efficacy: 8%
[6]
  EC50: 0.4 µM
[7]
  IC50: 0.4 µM

## CC(C)[C@@H]1CC[C@@H](C)C[C@H]1NC(=O)Oc1cccc(C(C)(C)C)c1
[2]
  IC50: 3.3 µM
[4]
  Efficacy: 273%
[8]
  EC50: 5.8 µM
[5]
  Efficacy: 16.3%
[6]
  EC50: 36.7 µM
[7]
  IC50: 5.9 µM

## CC(C)[C@@H]1CC[C@@H](C)C[C@H]1NC(=O)NC12CC3CC(CC(C3)C1)C2
[2]
  IC50: > 100 µM
[4]
  Efficacy: 159%
[8]
  EC50: 1 µM
[5]
  Efficacy: 24.4%
[6]
  EC50: 11.2 µM
[7]
  IC50: > 100 µM

## COc1ccc(C(=O)N[C@@H]2C[C@H](C)CC[C@H]2C(C)C)cc1
[2]
  IC50: 9.6 µM
[4]
  Efficacy: < 10%
[5]
  Efficacy: 9.6%
[7]
  IC50: 12.8 µM

## Cc1ccc(C(=O)N[C@@H]2C[C@H](C)CC[C@H]2C(C)C)cc1
[2]
  IC50: 2.5 µM
[4]
  Efficacy: < 10%
[5]
  Efficacy: 5.4%
[7]
  IC50: 2.2 µM

## CC(C)[C@@H]1CC[C@@H](C)C[C@H]1NC(=O)CCCCCCCc1ccccc1
[2]
  IC50: 0.5 µM
[4]
  Efficacy: 67%
[5]
  Efficacy: 5.5%
[6]
  EC50: 26.7 µM
[7]
  IC50: 0.4 µM

## CC(C)[C@@H]1CC[C@@H](C)C[C@H]1NC(=O)Oc1cccc(Cl)c1
[2]
  IC50: 0.5 µM
[4]
  Efficacy: 309%
[8]
  EC50: 19.2 µM
[5]
  Efficacy: 22.6%
[6]
  EC50: 30 µM
[7]
  IC50: 1.5 µM

## CCCCCCCC/C=C\CCCCCCCC(=O)N[C@@H]1C[C@H](C)CC[C@H]1C(C)C
[2]
  IC50: > 100 µM
[4]
  Efficacy: < 10%
[5]
  Efficacy: 4.4%
[7]
  IC50: 60.6 µM

## CC(C)[C@@H]1CC[C@@H](C)C[C@H]1NC(=O)Oc1ccc(Cl)cc1
[2]
  IC50: 4.1 µM
[4]
  Efficacy: 181%
[8]
  EC50: 42.8 µM
[5]
  Efficacy: 15.1%
[6]
  EC50: 7.1 µM
[7]
  IC50: 0.8 µM

## CC(C)[C@@H]1CC[C@@H](C)C[C@H]1NC(=O)NCCc1c[nH]c2ccc(O)cc12
[2]
  IC50: 31 µM
[4]
  Efficacy: < 10%
[8]
  EC50: 52.2 µM
[5]
  Efficacy: 12.7%
[7]
  IC50: 15.8 µM

## CC(C)[C@@H]1CC[C@@H](C)C[C@H]1NC(=O)c1ccc(Cl)cc1
[2]
  IC50: 1.6 µM
[4]
  Efficacy: 223%
[8]
  EC50: 4.1 µM
[5]
  Efficacy: 53.8%
[6]
  EC50: 40.2 µM
[7]
  IC50: 0.7 µM

## Cc1ccc(OC(=O)N[C@@H]2C[C@H](C)CC[C@H]2C(C)C)cc1
[2]
  IC50: 0.7 µM
[4]
  Efficacy: 73.9%
[5]
  Efficacy: 3.4%
[6]
  EC50: 0.7 µM
[7]
  IC50: 1.1 µM

## COc1ccc(OC(=O)N[C@@H]2C[C@H](C)CC[C@H]2C(C)C)cc1
[2]
  IC50: 2.6 µM
[4]
  Efficacy: 135%
[8]
  EC50: 53.8 µM
[5]
  Efficacy: 46.6%
[6]
  EC50: 3.2 µM
[7]
  IC50: 2.2 µM

## CC(C)[C@@H]1CC[C@@H](C)C[C@H]1NC(=O)Oc1ccc(C(F)(F)F)cc1
[2]
  IC50: 0.7 µM
[4]
  Efficacy: 88.9%
[5]
  Efficacy: 3.3%
[6]
  EC50: 3 µM
[7]
  IC50: 0.2 µM

## COc1cc(CNC(=O)N[C@@H]2C[C@H](C)CC[C@H]2C(C)C)ccc1O
[2]
  IC50: 19.8 µM
[4]
  Efficacy: < 10%
[8]
  EC50: 0.23 µM
[5]
  Efficacy: 63.2%
[7]
  IC50: 30.5 µM

## CC(C)[C@@H]1CC[C@@H](C)C[C@H]1NC(=O)Oc1cccc(C(F)(F)F)c1
[2]
  IC50: 0.6 µM
[4]
  Efficacy: 220%
[5]
  Efficacy: 7.4%
[6]
  EC50: 13.8 µM
[7]
  IC50: 0.3 µM

## CC(C)[C@@H]1CC[C@@H](C)C[C@H]1NC(=O)c1cccc(Cl)c1
[2]
  IC50: 2.1 µM
[4]
  Efficacy: < 10%
[8]
  EC50: 7.6 µM
[5]
  Efficacy: 41.9%
[7]
  IC50: 2.8 µM

## CC(C)[C@@H]1CC[C@@H](C)C[C@H]1NC(=O)Oc1cccc(-c2ccccc2)c1
[2]
  IC50: 1.5 µM
[4]
  Efficacy: 282%
[8]
  EC50: 7.1 µM
[5]
  Efficacy: 50.9%
[6]
  EC50: 31 µM
[7]
  IC50: 0.05 µM

## CC(C)[C@@H]1CC[C@@H](C)C[C@H]1NC(=O)c1ccc(C(C)(C)C)cc1
[2]
  IC50: 60.8 µM
[4]
  Efficacy: 138%
[8]
  EC50: 0.25 µM
[5]
  Efficacy: 27.4%
[6]
  EC50: 4.9 µM
[7]
  IC50: 97.6 µM

## CC(C)[C@@H]1CC[C@@H](C)C[C@H]1NC(=O)Oc1ccc(-c2ccccc2)cc1
[2]
  IC50: 7.4 µM
[4]
  Efficacy: 87.2%
[5]
  Efficacy: 4.4%
[6]
  EC50: 6.7 µM
[7]
  IC50: 0.7 µM

## CC(C)[C@@H]1CC[C@@H](C)C[C@H]1NC(=O)Oc1ccc(C(C)(C)C)cc1
[2]
  IC50: 0.08 µM
[4]
  Efficacy: 76%
[8]
  EC50: 18.3 µM
[5]
  Efficacy: 23.8%
[6]
  EC50: 11.7 µM
[7]
  IC50: 0.1 µM
